pKd: −log10 of the molar value. Activity calls are given as the source filed them. The rule behind the calls is not given here.

Series [1] can be described thus: Hemolytic activity against human RBC at 50 uM after 1 hr by Drabkin's assay relative to control. The conditions noted are these: human red blood cells (erythrocytes), read-out: Activity. The class given is ADME, cell-based, Erythrocyte.
A short description of series [2]: Hemolytic activity against human RBC at 25 uM after 1 hr by Drabkin's assay relative to control. The class given is ADME, cell-based, Erythrocyte. The conditions noted are these: human red blood cells (erythrocytes), read-out: Activity.
The nature of series [3]: Hemolytic activity against human RBC at 12.5 uM after 1 hr by Drabkin's assay relative to control. The conditions noted are these: human red blood cells (erythrocytes), read-out: Activity. The class given is ADME, cell-based, Erythrocyte.
A short description of series [4]: Hemolytic activity against human RBC at 6.25 uM after 1 hr by Drabkin's assay relative to control. In kind it is ADME, cell-based, Erythrocyte. The conditions noted are these: human red blood cells (erythrocytes), read-out: Activity.
The nature of series [5]: Hemolytic activity against human RBC at 3.125 uM after 1 hr by Drabkin's assay relative to control. In kind it is ADME, cell-based, Erythrocyte. The conditions noted are these: human red blood cells (erythrocytes), read-out: Activity.
A short description of series [6]: Hemolytic activity against human RBC at 1.56 uM after 1 hr by Drabkin's assay relative to control. In kind it is ADME, cell-based, Erythrocyte. The conditions noted are these: human red blood cells (erythrocytes), read-out: Activity.
A short description of series [7]: Hemolytic activity against human RBC at 0.78 uM after 1 hr by Drabkin's assay relative to control. In kind it is ADME, cell-based, Erythrocyte. The conditions noted are these: human red blood cells (erythrocytes), read-out: Activity.
A further series has as its system Erythrocyte. Put plainly: Hemolytic activity against human RBC after 1 hr by Drabkin's assay. The class given is ADME, cell-based.
In a further series the target is Lipid bilayer. Put plainly: Binding affinity to POPC vesicles by surface plasmon resonance spectroscopy. Summed up: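 SPR on a dextran chip carrying immobilized POPC liposomes, with running buffer of 10 mM HEPES and 100 mM KCl at pH 7.4. Peptides in PBS were flowed at 25 μL/min at 10–1000 μM, with reference-subtracted response units. KD and Rmax were fitted from maximum response versus concentration. Regeneration used 20 mM CHAPS followed by fresh liposomes.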

The subject of the next series is Staphylococcus aureus. Put plainly: Growth inhibition of methicillin-resistant Staphylococcus aureus ATCC 43300 at 32 ug/ml after 18 hrs. The class given is functional. To be noted: ATCC 43300, 18 h, read-out: GI. Summed up: (§1)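 Mid-log cultures in cation-adjusted Mueller Hinton broth were added at 5×10^5 CFU/mL to wells at a final compound concentration of 32 μg/mL. Plates stood at 37 °C for 18 h. Growth was read by OD600, and % inhibition was computed against media-only and untreated-bacteria controls.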

A further series has as its system Escherichia coli. Put plainly: Growth inhibition of Escherichia coli ATCC 25922 at 32 ug/ml after 18 hrs. The class given is functional. To be noted: ATCC 25922, 18 h, read-out: GI. An outline of the steps:
(§2)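 Mid-log cultures were prepared as above and seeded at 5×10^5 CFU/mL with compound at a final 32 μg/mL, then held static at 37 °C for 18 h. Growth was read as OD600. Percent inhibition was calculated against media-only and bacteria-only controls on the same plate.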

For a further series, the system named is Klebsiella pneumoniae. Put plainly: Growth inhibition of multidrug-resistant Klebsiella pneumoniae ATCC 700603 at 32 ug/ml after 18 hrs. In kind it is functional. To be noted: ATCC 700603, 18 h, read-out: GI. An outline of the steps:
as §1

The next series relates to Pseudomonas aeruginosa. Put plainly: Growth inhibition of Pseudomonas aeruginosa ATCC 27853 at 32 ug/ml after 18 hrs. To be noted: ATCC 27853, 18 h, read-out: GI. In kind it is functional. Summed up:
as §2

For another series, the system named is Acinetobacter baumannii. Put plainly: Growth inhibition of Acinetobacter baumannii ATCC 19606 at 32 ug/ml after 18 hrs. The class given is functional. The conditions noted are these: ATCC 19606 = CIP 70.34 = JCM 6841, 18 h, read-out: GI. Summed up:
as §2

Another series has as its system Cryptococcus neoformans. Put plainly: Growth inhibition of Cryptococcus neoformans H99 ATCC 208821 at 32 ug/ml after 24 hrs by resazurin dye-based microspectrophotometric assay. In kind it is functional. The conditions noted are these: var. grubii H99 ATCC 208821, 24 h, read-out: GI. Summed up: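 Yeasts were grown 3 days on YPD agar at 30 °C, suspended from five colonies and diluted in YNB broth to a final 2.5×10^3 CFU/mL. Compound at a final 32 μg/mL; incubated 24 h at 35 °C without shaking. C. albicans was read at OD530. C. neoformans was read as OD600–570 after resazurin (0.001% final) and a further 2 h at 35 °C. Fluconazole was the standard.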

Series [8] is described as follows: Induction of pore formation in DOPC vesicles at 20 uM after 3 hrs by carboxyfluorescein dye leakage assay. The conditions noted are these: in the assay text read “after 3 mins” for “after 3 hrs”. Summed up:
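POPC or DOPC liposomes were hydrated in 10 mM HEPES, 100 mM KCl, pH 7.4, containing 50 mM carboxyfluorescein. Size was checked by dynamic light scattering, and vesicles were used at 2.2×10^10 per mL. Peptide at 20 μM was equilibrated with vesicles for 3 min, and dye leakage was measured.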

For another series, the system named is Candida albicans. Put plainly: Growth inhibition of Candida albicans ATCC 90028 at 32 ug/ml after 24 hrs by OD530 light-scattering microspectrophotometric method. To be noted: ATCC 90028, 24 h, read-out: GI.
A short description of series [9]: Hemolytic activity against human RBC at 0.39 uM after 1 hr by Drabkin's assay relative to control. The class given is ADME, cell-based, Erythrocyte. The conditions noted are these: human red blood cells (erythrocytes), read-out: Activity.

`CC(=O)N1CCCN1C(=O)N1CCC[C@H]1C(=O)N1CCCN1C(=O)N1CCC[C@H]1C(=O)N1CCCN1C(=O)N1CCC[C@H]1C(=O)N1CCCN1C(=O)N1CCC[C@H]1C(=O)N1CCCN1C(=O)N1CCC[C@H]1C(=O)N1CCCN1C(=O)N1CCC[C@H]1C(=O)N1CCCN1C(=O)N1CCC[C@H]1C(=O)N1CCCN1C(=O)N1CCC[C@H]1C(=O)NCCO`: in series [1], the hemolysis at 1 h, 50 µM is -0.57%. Moreover, the hemolysis at 1 h, 25 µM in [2] was 0%. Besides, the hemolysis at 1 h, 12.5 µM in series [3] is -0.33%. Moreover, in [4], the hemolysis at 1 h, 6.25 µM amounted to 0.08%. In series [5], the hemolysis at 1 h, 3.125 µM was -0.12%. Also, the hemolysis at 1 h, 1.56 µM in series [6] is -0.12%. In [7], the hemolysis at 1 h, 0.78 µM was -0.16%. Moreover, in the series with Erythrocyte, the Activity entry was “Dose-dependent effect”. Besides, on Lipid bilayer, the pKd was 3.21. The compound also registered an Rmax in the series with Lipid bilayer of 460. Also, the inhibition of growth at 32 µg/mL with Staphylococcus aureus is 16.5%; in the series with Escherichia coli it was 10.7%; in the series with Klebsiella pneumoniae, 10.7%; in the series on Pseudomonas aeruginosa, -0.44%; with Acinetobacter baumannii, 6.55%; in the series with Cryptococcus neoformans it was -0.86%. For the same compound, the inhibition of growth at 32 µg/mL in the series on Candida albicans came out at 2.45%. Also, the result in series [8] was inactive.

On to `CC(C)(C)OC(=O)N1CCC[C@H]1C(=O)N1CCCN1C(=O)N1CCC[C@H]1C(=O)N1CCCN1C(=O)N1CCC[C@H]1C(=O)N1CCCN1C(=O)N1CCC[C@H]1C(=O)N1CCCN1C(=O)N1CCC[C@H]1C(=O)N1CCCN1C(=O)N1CCC[C@H]1C(=O)N1CCCN1C(=O)N1CCC[C@H]1C(=O)N1CCCN1C(=O)N1CCC[C@H]1C(=O)N1CCCN1C(=O)OCc1ccccc1`, for which, in series [1], the hemolysis at 1 h, 50 µM is -0.42%. The hemolysis at 1 h, 25 µM in series [2] was -0.23%. The hemolysis at 1 h, 12.5 µM in series [3] is -0.17%. Further, the hemolysis at 1 h, 6.25 µM in [4] was -0.11%. Moreover, the hemolysis at 1 h, 3.125 µM in series [5] was 0.02%. For the same compound, in series [6], the hemolysis at 1 h, 1.56 µM is -0.04%. Besides, in series [7], the hemolysis at 1 h, 0.78 µM amounted to 0.15%. Moreover, the hemolysis at 1 h, 0.39 µM in series [9] was -0.04%. Also, in the series on Erythrocyte, the Activity entry was “Dose-dependent effect”. Also, at Lipid bilayer, the pKd was 3.36. For the same compound, the Rmax in the series with Lipid bilayer amounted to 632. Further, the inhibition of growth at 32 µg/mL is 20.7% with Staphylococcus aureus; 5.27% with Escherichia coli; 5.27% with Klebsiella pneumoniae; -8.18% in the series with Pseudomonas aeruginosa; 17.8% in the series with Acinetobacter baumannii; -3.43% with Cryptococcus neoformans. Moreover, in the series on Candida albicans, the inhibition of growth at 32 µg/mL stood at 2.92%. Further, in series [8], the outcome was inactive.

For `O=CN1CCCN1C(=O)N1CCC[C@H]1C(=O)N1CCCN1C(=O)N1CCC[C@H]1C(=O)N1CCCN1C(=O)N1CCC[C@H]1C(=O)N1CCCN1C(=O)N1CCC[C@H]1C(=O)N1CCCN1C(=O)N1CCC[C@H]1C(=O)N1CCCN1C(=O)N1CCC[C@H]1C(=O)N1CCCN1C(=O)N1CCC[C@H]1C(=O)N1CCCN1C(=O)N1CCC[C@H]1C(=O)NCCO`, in [1], the hemolysis at 1 h, 50 µM was -0.17%. Further, the hemolysis at 1 h, 25 µM in series [2] is -0.23%. For the same compound, the hemolysis at 1 h, 12.5 µM in [3] was -0.23%. The hemolysis at 1 h, 6.25 µM in series [4] was -0.17%. Moreover, the hemolysis at 1 h, 3.125 µM in series [5] is 0.02%. Further, the hemolysis at 1 h, 1.56 µM in [6] was -0.17%. Also, the hemolysis at 1 h, 0.78 µM in series [7] worked out at 0.08%. Besides, the hemolysis at 1 h, 0.39 µM in series [9] was -0.11%. Also, in the series on Erythrocyte, the Activity entry was “Dose-dependent effect”. Also, the inhibition of growth at 32 µg/mL with Staphylococcus aureus was 16.5%; in the series with Escherichia coli, 3.23%; in the series on Klebsiella pneumoniae, 3.23%; in the series on Pseudomonas aeruginosa, -4.91%; in the series on Acinetobacter baumannii, 12.3%; in the series on Cryptococcus neoformans, -8.24%. In addition, in the series with Candida albicans, the inhibition of growth at 32 µg/mL worked out at 5.4%. The result in series [8] was inactive.

The record behind these values is ChEMBL document CHEMBL4196059, “Design, synthesis, and biological evaluation of stable β6.3-Helices: Discovery of non-hemolytic antibacterial peptides” (Eur J Med Chem, 2018).
